# Reference: ChEMBL document CHEMBL4350961, “Discovery of Pyrrolo[3,2- d]pyrimidin-4-one Derivatives as a New Class of Potent and Cell-Active Inhibitors of P300/CBP-Associated Factor Bromodomain” (J Med Chem, 2019)
# Active and inactive are the calls of the source. The rule behind the calls is not given here.
# Key:
# [1] = molecular target: Serine/threonine-protein kinase B-raf (Homo sapiens) (UniProt P15056); experiment: Inhibition of recombinant human BRAF (416 to end residues) at 10 uM using myelin basic protein as substrate measured after 40 mins in presence of [gamma33P]ATP by scintillation counting method
# [2] = system: Mast/stem cell growth factor receptor Kit (Homo sapiens), P10721 [D816V]; experiment: Inhibition of recombinant human c-Kit D816V mutant (544 to end residues) at 10 uM using poly(Glu, Tyr) 4:1 as substrate measured after 40 mins in presence of [gamma33P]ATP by scintillation counting method
# [3] = molecular target: Ephrin type-B receptor 4 (Homo sapiens) (UniProt P54760); experiment: Inhibition of recombinant human EphB4 (561 to end residues) at 10 uM using poly (Glu, Tyr) 4:1 as substrate measured after 40 mins in presence of [gamma33P]ATP by scintillation counting method
# [4] = molecular target: Histone acetyltransferase KAT2A (Homo sapiens, UniProt Q92830); experiment: Binding affinity to human partial length GCN5L2 (E726 to K837 residues) expressed in bacterial expression system at 1 uM by BROMOscan assay
# Histone acetyltransferase KAT2A, sequence (Q92830 2-837 limits assumed): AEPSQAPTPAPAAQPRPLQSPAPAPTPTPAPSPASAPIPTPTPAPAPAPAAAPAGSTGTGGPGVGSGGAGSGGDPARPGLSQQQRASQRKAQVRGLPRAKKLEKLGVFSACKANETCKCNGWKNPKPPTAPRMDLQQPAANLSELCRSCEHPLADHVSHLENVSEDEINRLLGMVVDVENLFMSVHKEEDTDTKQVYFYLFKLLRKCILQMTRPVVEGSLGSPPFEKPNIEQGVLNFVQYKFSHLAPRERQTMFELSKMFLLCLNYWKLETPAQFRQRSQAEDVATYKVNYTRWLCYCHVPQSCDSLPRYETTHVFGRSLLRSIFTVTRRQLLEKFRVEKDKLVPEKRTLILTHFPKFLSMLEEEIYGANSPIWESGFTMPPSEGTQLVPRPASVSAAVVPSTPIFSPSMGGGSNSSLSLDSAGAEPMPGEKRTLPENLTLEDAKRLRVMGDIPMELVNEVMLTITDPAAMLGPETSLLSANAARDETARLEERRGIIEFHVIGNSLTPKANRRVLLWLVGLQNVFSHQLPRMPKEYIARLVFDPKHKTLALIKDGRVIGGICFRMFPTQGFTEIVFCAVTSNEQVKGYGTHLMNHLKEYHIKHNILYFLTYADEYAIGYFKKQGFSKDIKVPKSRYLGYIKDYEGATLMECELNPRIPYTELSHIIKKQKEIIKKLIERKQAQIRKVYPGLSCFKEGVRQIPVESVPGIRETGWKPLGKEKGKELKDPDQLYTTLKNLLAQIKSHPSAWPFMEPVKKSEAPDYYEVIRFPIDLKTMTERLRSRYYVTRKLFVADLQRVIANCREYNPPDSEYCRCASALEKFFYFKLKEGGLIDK
# Method in brief: (§1)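 BROMOscan bromodomain cross-screen run by an outside service, compound at 1 µM against 32 recombinant bromodomains. Binding given as percent of control.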
# [5] = molecular target: [Pyruvate dehydrogenase (acetyl-transferring)] kinase isozyme 2, mitochondrial (Homo sapiens) (UniProt Q15119); experiment: Inhibition of human PDHK2 at 10 uM by radiometric method
# Method in brief: (§2)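 Kinase panel of 422 kinases screened by Eurofins KinaseProfiler at a single test-compound concentration of 10 µM.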
# [6] = molecular target: Tyrosine-protein kinase SYK (Homo sapiens) (UniProt P43405); experiment: Inhibition of recombinant full-length human Syk at 10 uM using poly(Glu, Tyr) 4:1 as substrate measured after 120 mins in presence of [gamma33P]ATP by scintillation counting method
# [7] = molecular target: [Pyruvate dehydrogenase (acetyl-transferring)] kinase isozyme 4, mitochondrial (Homo sapiens) (UniProt Q16654); experiment: Inhibition of recombinant full-length human PDHK4 at 10 uM using KKKYHGHSMSDPGVSYRT as substrate measured after 40 mins in presence of [gamma33P]ATP by scintillation counting method
# [Pyruvate dehydrogenase (acetyl-transferring)] kinase isozyme 4, mitochondrial (Homo sapiens), sequence (Q16654 whole entry, looked up): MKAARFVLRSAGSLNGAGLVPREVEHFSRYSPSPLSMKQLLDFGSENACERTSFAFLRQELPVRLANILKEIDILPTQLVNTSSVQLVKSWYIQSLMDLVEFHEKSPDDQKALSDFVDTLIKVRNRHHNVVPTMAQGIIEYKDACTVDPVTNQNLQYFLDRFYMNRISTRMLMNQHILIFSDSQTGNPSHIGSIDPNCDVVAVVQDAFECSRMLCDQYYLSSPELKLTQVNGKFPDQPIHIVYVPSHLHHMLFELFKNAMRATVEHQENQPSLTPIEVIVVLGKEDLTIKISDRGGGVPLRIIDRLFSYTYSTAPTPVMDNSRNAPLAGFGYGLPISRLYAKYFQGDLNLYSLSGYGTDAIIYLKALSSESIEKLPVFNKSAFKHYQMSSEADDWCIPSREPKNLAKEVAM
# [8] = molecular target: Serine/threonine-protein kinase 4 (Homo sapiens) (UniProt Q13043); experiment: Inhibition of recombinant full-length human MST1 at 10 uM using KKSRGDYMTMQIG as substrate measured after 40 mins in presence of [gamma33P]ATP by scintillation counting method
# Serine/threonine-protein kinase 4 (Homo sapiens), sequence (Q13043 whole entry): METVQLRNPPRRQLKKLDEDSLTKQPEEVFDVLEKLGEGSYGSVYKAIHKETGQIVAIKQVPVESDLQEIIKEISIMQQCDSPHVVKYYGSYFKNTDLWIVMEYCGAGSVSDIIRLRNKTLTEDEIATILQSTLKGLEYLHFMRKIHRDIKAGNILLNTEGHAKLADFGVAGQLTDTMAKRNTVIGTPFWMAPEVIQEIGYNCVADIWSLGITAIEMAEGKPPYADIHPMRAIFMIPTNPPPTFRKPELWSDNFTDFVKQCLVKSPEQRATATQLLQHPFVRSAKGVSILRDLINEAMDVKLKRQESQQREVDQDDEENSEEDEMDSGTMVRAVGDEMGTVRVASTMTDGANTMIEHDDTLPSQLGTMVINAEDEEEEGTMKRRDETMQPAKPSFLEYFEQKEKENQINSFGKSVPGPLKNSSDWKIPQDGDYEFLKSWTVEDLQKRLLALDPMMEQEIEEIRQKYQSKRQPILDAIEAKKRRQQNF
# Homo sapiens [9] = organism: Homo sapiens; experiment: Inhibition of recombinant full-length human ATRIP/ATR M211T mutant at 10 uM using GST-cMyc-p53 as substrate measured after 40 mins by fluorescence assay
# Homo sapiens [10] = organism: Homo sapiens; experiment: Inhibition of recombinant human Plk4 S34T mutant (1 to 273 residues) at 10 uM using casein as substrate measured after 40 mins in presence of [gamma33P]ATP by scintillation counting method
# Homo sapiens [11] = organism: Homo sapiens; experiment: Inhibition of recombinant human MAPKAPK2 A399G mutant (46 to end residues) at 10 uM using KKLNRTLSVA as substrate measured after 40 mins in presence of [gamma33P]ATP by scintillation counting method
# [12] = molecular target: Citron Rho-interacting kinase (Homo sapiens) (UniProt O14578); experiment: Inhibition of recombinant human CRIK at 10 uM using KKLRRTLSVA as substrate measured after 120 mins in presence of [gamma33P]ATP by scintillation counting method
# [13] = molecular target: Fibroblast growth factor receptor 4 (Homo sapiens) (UniProt P22455); experiment: Inhibition of recombinant human FGFR4 (442 to 755 residues) at 10 uM using poly(Glu, Tyr) 4:1 as substrate measured after 40 mins in presence of [gamma33P]ATP by scintillation counting method
# Fibroblast growth factor receptor 4 (Homo sapiens), sequence (P22455 22-802 limits assumed): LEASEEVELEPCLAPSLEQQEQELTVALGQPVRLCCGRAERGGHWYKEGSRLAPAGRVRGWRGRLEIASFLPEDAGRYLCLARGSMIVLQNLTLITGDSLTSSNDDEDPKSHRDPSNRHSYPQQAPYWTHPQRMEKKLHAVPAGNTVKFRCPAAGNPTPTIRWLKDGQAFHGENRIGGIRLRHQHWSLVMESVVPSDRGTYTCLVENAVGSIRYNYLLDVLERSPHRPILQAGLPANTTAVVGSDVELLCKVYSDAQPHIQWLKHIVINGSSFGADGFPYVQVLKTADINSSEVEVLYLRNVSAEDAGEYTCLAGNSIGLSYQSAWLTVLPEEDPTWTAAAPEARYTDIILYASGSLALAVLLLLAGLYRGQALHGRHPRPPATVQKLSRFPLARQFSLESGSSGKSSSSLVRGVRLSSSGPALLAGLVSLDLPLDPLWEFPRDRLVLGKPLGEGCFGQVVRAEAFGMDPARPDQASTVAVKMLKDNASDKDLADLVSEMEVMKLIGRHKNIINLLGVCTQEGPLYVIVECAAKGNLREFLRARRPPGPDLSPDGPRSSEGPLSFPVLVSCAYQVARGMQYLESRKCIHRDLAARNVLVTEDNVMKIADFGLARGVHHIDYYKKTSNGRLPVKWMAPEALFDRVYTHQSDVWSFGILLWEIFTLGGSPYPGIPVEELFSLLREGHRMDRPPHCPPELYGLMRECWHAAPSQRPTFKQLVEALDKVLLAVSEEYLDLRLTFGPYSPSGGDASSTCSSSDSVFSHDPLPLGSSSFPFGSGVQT
# [14] = molecular target: Nucleosome-remodeling factor subunit BPTF (Homo sapiens, UniProt Q12830); experiment: Binding affinity to human N-terminal His-tagged FALZ assessed as change in melting temperature at 10 uM by SYPRO orange dye-based fluorescence assay
# Method in brief: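 Thermal shift with His-tagged human bromodomain at 2 μM final in 10 mM HEPES pH 7.5, 500 mM NaCl. Compound at 10 μM final with 0.1% DMSO; SYPRO Orange at 1:1000. Equilibrated 3 min at 25 °C, then heated from 25 to 95 °C at 1 °C/min. Melting temperature shift taken from fluorescence; at least duplicate.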
# [15] = molecular target: Serine/threonine-protein kinase pim-3 (Homo sapiens) (UniProt Q86V86); experiment: Inhibition of recombinant human Pim3 (2 to end residues) at 10 uM using RSRHSSYPAGT as substrate measured after 40 mins in presence of [gamma33P]ATP by scintillation counting method
# [16] = molecular target: SWI/SNF-related matrix-associated actin-dependent regulator of chromatin subfamily A member 2 (Homo sapiens) (UniProt P51531); experiment: Binding affinity to human partial length SMARCA2 (S1377 to Q1486 residues) expressed in bacterial expression system at 1 uM by BROMOscan assay; method in brief: as §1
# SWI/SNF-related matrix-associated actin-dependent regulator of chromatin subfamily A member 2 (Homo sapiens), sequence (P51531 whole entry, the tested form may be a part): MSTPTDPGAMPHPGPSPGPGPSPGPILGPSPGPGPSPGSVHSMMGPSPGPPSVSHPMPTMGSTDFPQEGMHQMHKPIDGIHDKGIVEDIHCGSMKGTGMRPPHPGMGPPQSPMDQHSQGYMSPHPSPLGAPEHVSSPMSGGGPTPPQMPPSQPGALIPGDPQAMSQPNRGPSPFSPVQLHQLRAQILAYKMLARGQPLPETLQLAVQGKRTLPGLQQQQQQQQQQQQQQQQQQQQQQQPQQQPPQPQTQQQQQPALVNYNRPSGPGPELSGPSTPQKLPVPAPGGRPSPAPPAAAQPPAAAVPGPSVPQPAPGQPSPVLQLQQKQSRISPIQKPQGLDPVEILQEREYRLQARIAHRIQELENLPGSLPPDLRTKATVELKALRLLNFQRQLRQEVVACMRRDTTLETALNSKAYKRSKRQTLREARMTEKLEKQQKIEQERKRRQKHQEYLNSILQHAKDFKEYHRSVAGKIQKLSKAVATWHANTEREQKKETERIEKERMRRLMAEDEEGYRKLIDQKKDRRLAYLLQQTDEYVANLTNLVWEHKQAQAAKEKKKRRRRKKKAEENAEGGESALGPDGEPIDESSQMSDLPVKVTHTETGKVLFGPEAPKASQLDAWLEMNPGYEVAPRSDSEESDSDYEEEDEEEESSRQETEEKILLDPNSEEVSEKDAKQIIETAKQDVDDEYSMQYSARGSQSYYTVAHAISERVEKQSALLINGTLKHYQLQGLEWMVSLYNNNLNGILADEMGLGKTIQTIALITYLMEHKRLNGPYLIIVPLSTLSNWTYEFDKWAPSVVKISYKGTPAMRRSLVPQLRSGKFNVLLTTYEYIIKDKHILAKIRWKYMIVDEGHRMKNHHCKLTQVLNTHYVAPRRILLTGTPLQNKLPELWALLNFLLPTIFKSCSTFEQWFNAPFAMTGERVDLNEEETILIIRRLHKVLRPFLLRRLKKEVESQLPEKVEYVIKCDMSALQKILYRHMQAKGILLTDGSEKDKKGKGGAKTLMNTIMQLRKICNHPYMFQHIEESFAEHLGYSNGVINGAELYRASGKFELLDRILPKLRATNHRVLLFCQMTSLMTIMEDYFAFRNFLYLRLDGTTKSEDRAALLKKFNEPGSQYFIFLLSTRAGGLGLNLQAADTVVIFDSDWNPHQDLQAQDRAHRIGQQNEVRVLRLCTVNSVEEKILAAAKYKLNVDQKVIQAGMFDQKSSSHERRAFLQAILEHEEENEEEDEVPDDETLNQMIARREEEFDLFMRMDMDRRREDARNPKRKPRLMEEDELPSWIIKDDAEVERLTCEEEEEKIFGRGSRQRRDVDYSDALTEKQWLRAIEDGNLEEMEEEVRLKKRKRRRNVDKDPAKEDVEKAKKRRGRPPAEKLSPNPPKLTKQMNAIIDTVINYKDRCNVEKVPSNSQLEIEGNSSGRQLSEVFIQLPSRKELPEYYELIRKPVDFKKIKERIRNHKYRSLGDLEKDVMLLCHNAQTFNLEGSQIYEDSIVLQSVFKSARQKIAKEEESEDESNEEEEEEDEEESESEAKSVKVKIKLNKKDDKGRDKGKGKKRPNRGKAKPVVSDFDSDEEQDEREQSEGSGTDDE
# [17] = molecular target: Dual specificity mitogen-activated protein kinase kinase 4 (Homo sapiens) (UniProt P45985); experiment: Inhibition of recombinant human MKK4 (34 to end residues) at 10 uM using unactive JNK1a1 as substrate measured after 40 mins in presence of [gamma33P]ATP by scintillation counting method
# [18] = molecular target: Histone acetyltransferase p300 (Homo sapiens) (UniProt Q09472); experiment: Binding affinity to human partial length EP300 (A1040 to G1161 residues) expressed in bacterial expression system at 1 uM by BROMOscan assay; method in brief: as §1
# [19] = molecular target: Casein kinase I isoform gamma-2 (Homo sapiens) (UniProt P78368); experiment: Inhibition of recombinant human CK1gamma2 (18 to end residues) at 10 uM using KRRRALS(p)VASLPGL as substrate measured after 40 mins in presence of [gamma33P]ATP by scintillation counting method
# Casein kinase I isoform gamma-2 (Homo sapiens), sequence (P78368 whole entry, looked up, canonical isoform): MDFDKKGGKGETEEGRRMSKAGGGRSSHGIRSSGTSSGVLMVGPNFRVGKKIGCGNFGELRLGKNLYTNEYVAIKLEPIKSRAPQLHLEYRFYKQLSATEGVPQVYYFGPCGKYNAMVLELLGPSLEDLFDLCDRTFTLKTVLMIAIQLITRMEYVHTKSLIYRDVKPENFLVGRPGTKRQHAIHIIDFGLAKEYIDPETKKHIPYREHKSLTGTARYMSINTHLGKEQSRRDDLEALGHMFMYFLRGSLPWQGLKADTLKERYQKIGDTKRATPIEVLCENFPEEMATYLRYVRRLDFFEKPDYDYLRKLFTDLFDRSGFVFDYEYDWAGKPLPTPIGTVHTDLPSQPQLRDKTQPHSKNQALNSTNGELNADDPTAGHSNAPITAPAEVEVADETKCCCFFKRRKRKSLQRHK
# [20] = molecular target: Protein-tyrosine kinase 6 (Homo sapiens) (UniProt Q13882); experiment: Inhibition of full-length recombinant human BRK at 10 uM using poly(Glu, Tyr) 4:1 as substrate measured after 40 mins in presence of [gamma33P]ATP by scintillation counting method; method in brief: as §2
# [21] = molecular target: Serine/threonine-protein kinase tousled-like 2 (Homo sapiens) (UniProt Q86UE8); experiment: Inhibition of human TLK2 (387 to end residues) using casein as substrate measured after 40 mins in presence of [gamma33P]ATP by scintillation counting method
# [22] = molecular target: SRSF protein kinase 2 (Homo sapiens) (UniProt P78362); experiment: Inhibition of human SRPK2 (46 to end residues) using RSRSRSRSRSRSRSR as substrate measured after 40 mins in presence of [gamma33P]ATP by scintillation counting method; method in brief: as §2
# [23] = AUC (0 to t) in Sprague-Dawley rat at 10 mg/kg, po administered via gavage by LC-MS/MS analysis; type: ADME, organism-based; conditions: in vivo
# Method in brief: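 Serial jugular blood samples taken at designated times and spun to plasma at 4 ℃. Plasma mixed with acetonitrile holding internal standard, then LC-MS/MS. Parameters from noncompartmental fitting.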
smiles,measurement,setting,value
CN1C[C@H](Nc2nc3cc[nH]c3c(=O)n2C)C[C@H](c2ccc3c(c2)OCCO3)C1,inhibition,[1],inactive
same,inhibition,[2],inactive
same,inhibition,[3],inactive
same,Activity,[4],Active
same,inhibition,[5],inactive
same,inhibition,[6],inactive
same,inhibition,[7],inactive
same,inhibition,[8],inactive
same,inhibition,Homo sapiens [9],inactive
same,inhibition,Homo sapiens [10],inactive
same,inhibition,Homo sapiens [11],inactive
same,inhibition,[12],inactive
same,inhibition,[13],inactive
same,ΔTm,[14],5.3 °C
same,inhibition,[15],inactive
same,Activity,[16],inactive
same,inhibition,[17],inactive
same,Activity,[18],inactive
same,inhibition,[19],inactive
same,inhibition,[20],inactive
same,inhibition,[21],inactive
same,inhibition,[22],inactive
same,AUC(0-t),[23],2480 ng·h/mL
